In publication PMC8776895 (British journal of pharmacology, 2021):
Positions of bridges follow the written chain, without caps; N, C: chain ends. Residues, ends and D or L forms follow the SMILES beside them. No end group written: not given here.

Assays:
Format in all cases: cell-based
[1] = biological target: T1, m-CTR:m-RAMP2 (Mus musculus, UniProt Q60755+Q9WUP0, P10T); experiment: cAMP production, agonist concentration-response, transfected Cos7 cells; conditions: SEM
T1 sequence (Q60755 42-496 isoform Q60755-2): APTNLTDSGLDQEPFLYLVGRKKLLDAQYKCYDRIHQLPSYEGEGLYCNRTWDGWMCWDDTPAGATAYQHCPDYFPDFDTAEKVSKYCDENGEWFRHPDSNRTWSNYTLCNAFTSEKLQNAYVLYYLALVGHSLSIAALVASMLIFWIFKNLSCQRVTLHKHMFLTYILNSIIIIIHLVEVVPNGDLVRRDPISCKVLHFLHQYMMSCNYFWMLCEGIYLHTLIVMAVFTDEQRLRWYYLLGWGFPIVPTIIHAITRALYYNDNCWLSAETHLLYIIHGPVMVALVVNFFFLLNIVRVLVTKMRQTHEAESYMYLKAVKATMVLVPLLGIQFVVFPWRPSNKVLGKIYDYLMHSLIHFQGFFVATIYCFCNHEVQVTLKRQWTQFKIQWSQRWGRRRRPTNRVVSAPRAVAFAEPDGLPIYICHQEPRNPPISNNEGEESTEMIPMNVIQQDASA
T1 sequence (Q9WUP0 45-189): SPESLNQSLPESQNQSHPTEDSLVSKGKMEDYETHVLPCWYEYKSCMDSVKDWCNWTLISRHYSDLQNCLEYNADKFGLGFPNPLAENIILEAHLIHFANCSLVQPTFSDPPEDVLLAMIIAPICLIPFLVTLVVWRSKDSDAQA

[2] = biological target: m-CLR:m-RAMP1 (Mus musculus, UniProt Q9R1W5+Q9WTJ5); experiment: as above; conditions: for EC50: SEM
m-CLR:m-RAMP1, sequence (Q9R1W5 23-463, one chain of several): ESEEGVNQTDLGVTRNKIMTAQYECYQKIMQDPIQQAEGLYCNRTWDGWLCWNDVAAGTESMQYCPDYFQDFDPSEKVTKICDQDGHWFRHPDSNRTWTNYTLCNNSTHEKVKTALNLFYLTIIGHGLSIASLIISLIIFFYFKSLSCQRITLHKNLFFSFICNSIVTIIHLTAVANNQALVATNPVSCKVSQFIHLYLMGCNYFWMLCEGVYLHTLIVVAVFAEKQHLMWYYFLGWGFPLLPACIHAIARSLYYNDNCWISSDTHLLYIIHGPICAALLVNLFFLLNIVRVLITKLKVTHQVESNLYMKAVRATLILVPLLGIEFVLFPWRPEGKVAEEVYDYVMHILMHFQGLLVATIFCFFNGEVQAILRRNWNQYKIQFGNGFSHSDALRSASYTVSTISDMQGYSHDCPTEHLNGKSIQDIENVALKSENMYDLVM

[3] = biological target: T2, m-CTR:pcDNA (m-CTR alone) (Mus musculus, UniProt Q60755); experiment: as above; conditions: SEM
T2 sequence (Q60755 42-496 isoform Q60755-2 limits assumed): T1 sequence (Q60755 42-496 isoform Q60755-2)

[4] = biological target: T3, m-CTR:m-RAMP1 (Mus musculus, UniProt Q60755+Q9WTJ5); experiment: as above; conditions: for EC50: SEM
T3 sequence (Q60755 42-496 isoform Q60755-2 limits assumed): T1 sequence (Q60755 42-496 isoform Q60755-2)
T3 sequence (Q9WTJ5 27-148): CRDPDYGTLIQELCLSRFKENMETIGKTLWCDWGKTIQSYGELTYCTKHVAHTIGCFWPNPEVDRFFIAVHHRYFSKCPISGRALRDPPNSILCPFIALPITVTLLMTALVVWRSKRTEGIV

[5] = biological target: T4, m-CLR:m-RAMP2 (Mus musculus, UniProt Q9R1W5+Q9WUP0, P10T); experiment: as above; conditions: for EC50: SEM
T4 sequence (Q9R1W5 23-463, one chain of several): as the sequence (Q9R1W5 23-463, one chain of several) above

[6] = biological target: T5, m-CTR:m-RAMP3 (Mus musculus, UniProt Q60755+Q9WUP1); experiment: as above; conditions: for EC50: SEM; for fold increase in potency relative to m-CTR alone: m-CTR:m-RAMP3 versus m-CTR:pcDNA
T5 sequence (Q60755 42-496 isoform Q60755-2 limits assumed): T1 sequence (Q60755 42-496 isoform Q60755-2)
T5 sequence (Q9WUP1 23-147): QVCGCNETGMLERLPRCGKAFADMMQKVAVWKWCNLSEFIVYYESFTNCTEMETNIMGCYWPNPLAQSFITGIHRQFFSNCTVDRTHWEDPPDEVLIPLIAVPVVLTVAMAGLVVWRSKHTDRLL

[7] = biological target: T6, m-CLR:m-RAMP3 (Mus musculus, UniProt Q9R1W5+Q9WUP1); experiment: as above; conditions: SEM
T6 sequence (Q9R1W5 23-463, one chain of several): as the sequence (Q9R1W5 23-463, one chain of several) above

[8] = biological target: m-CLR:pcDNA (Mus musculus, UniProt Q9R1W5); experiment: cAMP production, agonist stimulation, Cos7 cells with m-CLR without RAMP; conditions: concentrations as high as 10 μM
m-CLR:pcDNA, sequence (Q9R1W5 23-463): as the sequence (Q9R1W5 23-463, one chain of several) above
Summary of the method: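 Mouse CLR was co-transfected 1:1 with empty pcDNA3.1(+) (no RAMP) into Cos-7 cells with polyethylenimine. Cells were seeded at 15,000–20,000/well, transfected 18–24 h later and used about 48 h after that. After 30 min in DMEM with 1 mM IBMX and 0.1% BSA, agonist peptides were applied for 15 min at 37 °C. Forskolin (100 µM final) served as positive control. cAMP was quantified by LANCE assay from a standard curve, in duplicate or triplicate.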

[9] = biological target: T6, m-CLR:m-RAMP3; experiment: Antagonism of agonist-stimulated cAMP production, transfected Cos7 cells; conditions: agonist m-AM, mean ± s.e.m., n = 5, SEM
[10] = biological target: T4, m-CLR:m-RAMP2; experiment: as above

| EC50 [1] | EC50 [2] | fold less potent than m/r-αCGRP ([2]; m-CLR:m-RAMP1, cAMP pEC50) | EC50 [3] | EC50 [4] | EC50 [5] | EC50 [6] | EC50 [7] | fold increase in potency relative to m-CTR alone ([4]; m-CTR:m-RAMP1 versus m-CTR:pcDNA) | fold less potent than m-AM ([5]; m-CLR:m-RAMP2, cAMP pEC50) | fold increase in potency relative to m-CTR alone [6] | cAMP response to stimulation [8] | pA2 [9] | pA2 ([10]; agonist m-AM, m-CLR:m-RAMP2, mean ± s.e.m., n = 5, SEM) | fold more effective at m-CLR:m-RAMP2 over m-CLR:m-RAMP3 ([10]; from pA2, agonist m-AM) | Molecule |
| --- | --- | --- | --- | --- | --- | --- | --- | --- | --- | --- | --- | --- | --- | --- | --- |
| 8.13 nM | 0.955 nM | approximately 14 fold | 12.3 nM | 3.02 nM | 3.72 nM | 1.66 nM | 0.776 nM |  |  |  |  |  |  |  | CC(C)C[C@H](NC(=O)[C@H](CCCNC(=N)N)NC(=O)[C@H](Cc1c[nH]cn1)NC(=O)[C@H](CO)NC(=O)[C@H](CC(C)C)NC(=O)[C@H](CC(N)=O)NC(=O)[C@H](CCC(N)=O)NC(=O)[C@@H](NC(=O)[C@H](CCC(N)=O)NC(=O)[C@@H]1CSSC[C@H](NC(=O)CNC(=O)[C@@H](N)C(C)C)C(=O)N[C@@H](C(C)C)C(=O)N[C@@H](CC(C)C)C(=O)NCC(=O)N[C@@H]([C@@H](C)O)C(=O)N1)C(C)C)C(=O)N[C@@H](Cc1c[nH]c2ccccc12)C(=O)N[C@@H](CCC(N)=O)C(=O)N[C@@H](CC(C)C)C(=O)N[C@H](C(=O)N[C@@H](CCCNC(=N)N)C(=O)N1CCC[C@H]1C(=O)N[C@@H](C)C(=O)NCC(=O)N[C@@H](CCCNC(=N)N)C(=O)N[C@@H](CCCNC(=N)N)C(=O)N[C@@H](CC(=O)O)C(=O)N[C@@H](CO)C(=O)N[C@@H](C)C(=O)N1CCC[C@H]1C(=O)N[C@H](C(=O)N[C@@H](CC(=O)O)C(=O)N1CCC[C@H]1C(=O)N[C@@H](CO)C(=O)N[C@@H](CO)C(=O)N1CCC[C@H]1C(=O)N[C@@H](Cc1c[nH]cn1)C(=O)N[C@@H](CO)C(=O)N[C@@H](Cc1ccc(O)cc1)C(N)=O)C(C)C)C(C)C [m-AM2_40] (H-VGCVLGTCQVQNLSHRLWQLVRPAGRRDSAPVDPSSPHSY-NH2; disulfide 3-8; N-terminus assumed) |
| 42.7 nM | 4.47 nM |  | 56.2 nM | 6.92 nM | 10.5 nM | 2.14 nM | 1.32 nM | eight | ~ seven | 26 fold |  |  |  |  | PHAQLLRVGCVLGTCQVQNLSHRLWQLVRPAGRRDSAPVDPSSPHSY-NH2 (disulfide 10-15) [m-AM2_47] |
| 19.5 nM | 6.61 nM |  | 37.2 nM | 27.5 nM | 1.55 nM | 3.55 nM | 0.468 nM |  |  | 11 fold | did not respond |  |  |  | YRQSMNQGSRSNGCRFGTCTFQKLAHQIYQLTDKDKDGMAPRNKISPQGY-NH2 (disulfide 14-19) [m-AM] |
|  |  |  |  |  |  |  |  |  |  |  |  | 5.19 ± 0.21 | 5.71 ± 0.03 | three | h-AM22-52: commonly used AM-receptor antagonist, purchased from Bachem |
